RGS4 inh: RGS4 inhibitors, primary screen, cell-based, HEK293 M3R inducible RGS4, calcium flux; Regulator of G-protein signaling 4 (Homo sapiens), P49798; Fluo-4 calcium flux; hits give high values; triggered by carbachol at its EC20; actives 0.45% (n = 310,000); B-score at 10 µM;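 active = B-score, a plate-corrected calcium signal, over three deviations above library mean, with baseline fluorescence within five deviations of library mean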;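 also: RGS4 expression induced by doxycycline in cells with stable M3 receptor; B-score is computed from the integrated fluorescence ratio over baseline after carbachol; higher B-score means a larger calcium signal and so more RGS4 inhibition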
Target sequence (P49798 whole entry, looked up): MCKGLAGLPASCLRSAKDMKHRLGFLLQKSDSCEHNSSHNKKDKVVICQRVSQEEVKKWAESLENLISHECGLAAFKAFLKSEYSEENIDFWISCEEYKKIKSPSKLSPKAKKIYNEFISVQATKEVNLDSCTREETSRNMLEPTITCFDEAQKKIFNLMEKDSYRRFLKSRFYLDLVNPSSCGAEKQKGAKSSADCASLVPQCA
MrgX1 allo act: positive allosteric modulators of MrgX1, primary screen, HEK293 cells, Fluo-4 calcium flux; FDSS; hits give high values; actives 0.63% (n = 310,000); B-score at 10 µM;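 active = plate-corrected calcium response at least 3 library SD above typical, normal starting fluorescence, not activating the receptor alone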;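 also: compound read alongside a low EC10 to EC30 dose of BAM8-22 agonist; peak minus trough fluorescence over baseline measured at the second addition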
Target sequence (Q96LB2 whole entry, looked up): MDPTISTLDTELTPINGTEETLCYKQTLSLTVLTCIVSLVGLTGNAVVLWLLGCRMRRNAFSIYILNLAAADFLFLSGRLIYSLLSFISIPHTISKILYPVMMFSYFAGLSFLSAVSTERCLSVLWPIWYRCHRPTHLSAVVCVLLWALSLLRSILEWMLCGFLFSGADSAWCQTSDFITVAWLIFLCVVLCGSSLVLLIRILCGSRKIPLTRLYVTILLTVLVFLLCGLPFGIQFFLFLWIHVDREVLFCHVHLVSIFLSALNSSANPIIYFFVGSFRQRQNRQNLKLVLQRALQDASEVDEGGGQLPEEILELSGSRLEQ
RGS4 pot: RGS4 potentiators or activators, primary screen, cell-based, HEK293 M3R inducible RGS4, calcium flux; carbachol calcium flux Fluo4; hits give low values; B-score at 10 µM; actives 0.92% (n = 310,000); AID 463111, 2010;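 active = B-score of the integrated calcium signal more than 4 SD below the library mean, with starting fluorescence not abnormally high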;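 also: negative B-score means reduced calcium response which marks RGS4 activation or potentiation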
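test system = M3R-expressing HEK293 line, RGS4 induced by doxycycline | probe or stimulus = carbachol at ECmax as muscarinic agonist stimulus | timing = dye loading 30 min 37 °C, buffer rest 30 min RT | signal = calcium dye Fluo4 fluorescence | evaluation = B score from integrated fluorescence ratio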
MrgX1 antag: antagonists of human MrgX1 receptor, primary screen, HEK293 cells, Fluo-4 calcium flux | Mas-related G-protein coupled receptor member X1 (Homo sapiens), Q96LB2 | BAM8-22 antagonism; hits give low values | B-score at 10 µM | actives 1.3% (n = 310,000);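 active = calcium-response B-score plate-corrected more than 3 library SD below zero, starting fluorescence within 5 deviations, no agonist response on first addition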;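 also: peak minus trough fluorescence over baseline after final BAM8-22 challenge near maximal dose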
MrgX1 ag: agonists of human MrgX1 receptor, primary screen, HEK293 cells, Fluo-4 calcium flux. Fluo-4 calcium fluorescence, agonist mode; hits give high values. actives 0.44% (n = 310,000). B-score at 10 µM. AID 588627, 2011;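 active = calcium response B-score plate-corrected fluorescence ratio at least 3 library SD, with starting fluorescence B-score inside 5 SD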
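times = overnight plating, then 30 min 37 °C plus 30 min room-temperature dye loading | assay system = stable human MrgX1 HEK293 cell line | input = fifteen thousand cells per well | signal = kinetic calcium dye fluorescence, Fluo-4 NW | dosing = compound delivered in addition one of three | read-out = B-scored fluorescence response ratio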
RGS4 act valid: reduced carbachol calcium response, RGS4-induced M3R cells, confirmation, RGS4 activator project, cell-based, HEK293 M3R/RGS4 inducible, calcium flux, duplicate | carbachol calcium flux Fluo4 | shares compounds with RGS4 pot | actives 89% (n = 1,100) | inhibition, % at 10 µM;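 active = inhibition above 3 SD of the buffer control wells, cut at about 41% in these data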;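 also: signal is the integrated peak-minus-minimum Fluo4 fluorescence over baseline ratio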
RGS4 act ctr: counter-screen for RGS4 activators: effect in non-induced cells | inhibition, % at 10 µM | HEK293 M3R non-induced RGS4, Fluo4 calcium flux; after carbachol challenge at its EC90 | AID 602283 | actives 82% (n = 1,100) | shares compounds with RGS4 pot;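 active = inhibition exceeding 3 SD of buffer-only control wells, cut at about 26% in these data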;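 also: percent drop in integrated peak-minus-baseline over baseline Fluo4 ratio after carbachol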
Starred values were filed as active, the others as inactive; i = inactive; / = no result given. This is a sample that favours compounds with a hit; in the whole collection about 3.5% have one here.

SMILES	RGS4 inh	MrgX1 allo act	RGS4 pot	MrgX1 antag	MrgX1 ag	RGS4 act valid	RGS4 act ctr
CCOc1ccc(S(=O)(=O)N(CC(=O)NC2CCCCC2C)Cc2ccco2)cc1 (stereo unspecified)	i	i	-8.22*	i	i	0.0	0.0
Cn1ccnc1C1CCCCN1Cc1nc(Cc2cccc(C(F)(F)F)c2)no1 (stereo unspecified)	i	i	-10.5*	i	i	78.5*	39.8*
O=C(Nc1ccc(Cl)c(S(=O)(=O)N2CCOCC2)c1)c1ccc(OCC2CCCO2)cc1 (stereo unspecified)	i	i	-10.8*	-11.1*	i	94.0*	78.8*
O=C(COC(=O)c1cccc(C(=O)OCC(=O)NCc2ccc(F)cc2)n1)NCc1ccc(F)cc1	i	i	i	i	i	/	/
Cc1ccc(Nc2nc(Cl)nc(NC(C)(C)C)n2)cc1	i	i	-8.18*	i	i	71.0*	38.8*
CN(CC#CC(O)(c1ccccc1)c1ccccc1)C(C)(C)C	i	i	-10*	i	i	94.0*	90.8*
COc1ccccc1NC(=O)CNc1ccc(F)c(Cl)c1	i	i	i	i	i	/	/
O=c1cc(-c2ccccc2)c2ccc(O)c(CN3CCCCC3)c2o1	i	i	i	i	i	/	/
COc1cc(N=Cc2c(CO)cnc(C)c2O)cc(OC)c1OC	i	i	i	i	i	/	/
N#Cc1c(-c2ccc(F)cc2)cc(-c2cccnc2)nc1N	i	i	i	i	i	/	/
CCOC(=O)Cn1c(-c2ccccc2)cc(SC)c(C#N)c1=O	i	i	-9.25*	i	i	90.5*	79.3*
O=C(CN1C(=O)NC2(CCCC2)C1=O)N1CCN(S(=O)(=O)c2ccccc2F)CC1	i	i	i	i	i	/	/
CCCCCCC(C)OC(=O)c1ccccc1C(=O)O (stereo unspecified)	i	i	i	i	i	/	/
CCN(CC)CCCOC(=O)C(c1ccccc1)c1ccccc1	i	i	-10.1*	-6.22*	i	94.0*	93.8*
Cc1ccc(C)c(S(=O)(=O)N2CCCCC2CCNC(=O)C(=O)NCc2ccccc2)c1 (stereo unspecified)	i	i	i	i	i	/	/
CC1CN(S(=O)(=O)c2cccc(C(=O)Nc3ccc(S(=O)(=O)Nc4ncccn4)cc3)c2)CC(C)O1 (stereo unspecified)	i	/	i	/	/	/	/
COc1cc(/C=C2\C(=O)NN(c3ccccc3)C2=O)ccc1OCC(N)=O	i	i	i	i	i	/	/
CCOC(=O)c1nnn(-c2nonc2-n2cccc2)c1CCl	i	i	i	i	i	/	/
CN1CCCC(CC2Oc3ccccc3Sc3ccccc32)C1 (stereo unspecified)	i	i	-9.11*	i	i	93.0*	91.8*
CCOC(=O)C1(CCOc2ccccc2)CCN(Cc2cccn2-c2ncccn2)CC1	i	i	-8.08*	i	i	54.0*	83.8*
O=C(Cn1cnc2ccccc2c1=O)c1cccs1	i	i	i	i	i	/	/
CCC(C)Nc1nc(OC(C(F)(F)F)C(F)(F)F)nc(OC(C(F)(F)F)C(F)(F)F)n1 (stereo unspecified)	i	i	-7.88*	i	i	90.0*	52.8*
Cc1cccc(C)c1C(=NCCCN(C)C)c1ccccc1	i	i	-9.39*	i	i	92.5*	80.3*
Cc1ccc(C)c(OC(C)C(=O)Nc2ccc(S(=O)(=O)Nc3nccs3)cc2)c1 (stereo unspecified)	i	i	i	i	i	/	/
O=C1C=C(N2CCCCCC2)C2(CCCCC2)O1	i	i	-8.39*	i	i	65.5*	0.0
SMILES	RGS4 inh	MrgX1 allo act	RGS4 pot	MrgX1 antag	MrgX1 ag	RGS4 act valid	RGS4 act ctr
O=C(/C=C/c1ccco1)Nc1ccc2c(c1)OCO2	i	i	i	i	i	/	/
Nc1ncc(Br)cc1S(=O)(=O)NCCC(=O)N1CCN(c2ccccn2)CC1	i	i	-8.67*	i	i	75.0*	83.8*
CC1CCC(=C(C#N)C(=O)Nc2cccc(Cl)c2)CC1 (stereo unspecified)	i	i	i	i	i	/	/
Cc1nnc(SCC(=O)Nc2sc3c(c2C(=O)c2ccccc2)CCCC3)s1	i	i	i	i	i	/	/
O=C(Nc1cccc(S(=O)(=O)N2CCCCCC2)c1)C1CCC1	i	i	i	i	i	/	/
CCCc1cc(C(=O)N2CCN(c3ccc(C(F)(F)F)cn3)CC2)sc1C	i	i	-10.8*	i	i	83.0*	55.8*
COc1c(C)cc(Br)cc1C(=O)Nc1cccc(-c2nc3ncccc3o2)c1	i	i	-8.26*	i	i	93.5*	73.8*
COc1ccc(Br)cc1C(=O)NC(=S)Nc1ccc(CN2CCOCC2)cc1	i	i	-9.75*	i	i	92.0*	87.3*
COc1cc(S(=O)(=O)NC(Cc2c[nH]c3ccccc23)C(=O)O)ccc1NC(C)=O (stereo unspecified)	i	i	i	i	i	/	/
CCOC(=O)N1CCN(c2ccnc3cc(Cl)ccc23)CC1	i	i	-13*	i	i	92.0*	94.8*
Cc1ccc(NC(=O)CCS(=O)(=O)c2cc3[nH]c(=O)c(=O)[nH]c3cc2C)cc1	i	i	i	i	i	/	/
Cc1ccccc1Cn1cc(NC(=O)c2cc(C3CC3)on2)cn1	i	i	i	i	i	/	/
CCOC(=O)C(=CNc1ccc(NC2=NCC(C)(C)S2)cc1)C(=O)OCC	i	i	-11.1*	i	i	79.0*	83.8*
COC(=O)c1ccc(Cn2nc(C)c([N+](=O)[O-])c2C)o1	i	i	i	i	i	/	/
CC(C)OCC1Cn2c(nc3c2c(=O)n(C)c(=O)n3C)O1 (stereo unspecified)	i	i	i	i	i	/	/

Compound activity (PubChem)
